Assay results gathered from unrelated publications.
Each line is one published result; the experiments were not run side by side.
BCHE: Cholinesterase (BCHE, Equus caballus, UniProt P81908)
C3AR1: C3a anaphylatoxin chemotactic receptor (C3AR1, Homo sapiens, UniProt Q16581)

| SMILES | target | test | endpoint | value |
| --- | --- | --- | --- | --- |
| CC(C)(C)OC(=O)NC1CCCN(C(=O)/C=C/c2ccc(Cl)cc2)C1 (stereo not shown) | BCHE | enzyme activity, inhibitor, Ellman | IC50 | > 50 µM |
| CCN(C)C(=O)Oc1ccc(/C=C/C(=O)NC2CCN(Cc3ccccc3)CC2)cc1 | BCHE | enzyme activity, inhibitor, Ellman | IC50 | 16.3 µM |
| CC(C)C[C@H](NC(=O)[C@@H](N)[C@@H](C)O)C(=O)N[C@@H](CCC(N)=O)C(=O)N1CCC[C@H]1C(=O)N1CCC[C@H]1C(=O)N[C@@H](C)C(=O)N[C@@H](CO)C(=O)N[C@@H](CO)C(=O)N[C@@H](CCCNC(=N)N)C(=O)N[C@H](CCCNC(=N)N)C(=O)N[C@@H](CCCNC(=N)N)C(=O)N[C@@H](Cc1c[nH]cn1)C(=O)N[C@@H](Cc1ccccc1)C(=O)N[C@@H](Cc1c[nH]cn1)C(=O)N[C@@H](Cc1c[nH]cn1)C(=O)N[C@@H](C)C(=O)N[C@@H](CC(C)C)C(=O)N1CCC[C@H]1C(=O)N1CCC[C@H]1C(=O)NCC(=O)N[C@@H](CCCNC(=N)N)C(=O)O | C3AR1 | β-arrestin recruitment, agonist | EC50 | 97 nM |
| O=C(O)C(/C=C/c1ccc(Cl)cc1)=N\Nc1nc(-c2ccccc2)cs1 | BCHE | enzyme activity, inhibitor | IC50 | 2.03 µM |
| O=C(N1CCC2(CC1)C[C@@H](CN1CCCCS1(=O)=O)CCO2)C1(c2ccccc2)CCCC1 | DHX58 (Homo sapiens, UniProt Q96C10) | ATPase activity, inhibitor | IC50 | > 50 µM |
| COc1cc(CCC(=O)N2CCC(Cc3ccccc3)CC2)ccc1OC(=O)N(C)C | BCHE | enzyme activity, inhibitor, Ellman | IC50 | 1.3 µM |
| COc1ccc(-c2csc(N/N=C(/C=C/c3c(Cl)cccc3Cl)C(=O)O)n2)cc1 | BCHE | enzyme activity, inhibitor | IC50 | 5.01 µM |
| COc1cc2c(cc1OC)CN(CCc1ccc(NC(=O)c3cccc4c(=O)c5cccc(OC)c5[nH]c34)cc1)CC2 | D(1A) dopamine receptor (DRD1, Homo sapiens, UniProt P21728) | cell-free assay | Ki | > 10 µM |
| CC(C)C[C@H](NC(=O)[C@@H](N)[C@@H](C)O)C(=O)N[C@@H](CCC(N)=O)C(=O)N1CCC[C@H]1C(=O)N1CCC[C@H]1C(=O)N[C@@H](C)C(=O)N[C@@H](CO)C(=O)N[C@@H](CO)C(=O)N[C@@H](CCCNC(=N)N)C(=O)N[C@H](CCCNC(=N)N)C(=O)N[C@@H](CCCNC(=N)N)C(=O)N[C@@H](Cc1c[nH]cn1)C(=O)N[C@@H](Cc1ccccc1)C(=O)N[C@@H](Cc1c[nH]cn1)C(=O)N[C@@H](Cc1c[nH]cn1)C(=O)N[C@@H](C)C(=O)N[C@@H](CC(C)C)C(=O)N1CCC[C@H]1C(=O)N1CCC[C@H]1C(=O)N[C@@H](C)C(=O)N[C@@H](CCCCNC(=N)N)C(=O)O | C3AR1 | G protein activation, agonist, BRET | EC50 | 259 nM |
| CCOc1ccc(/C=C/C(=O)N2CCCC(NC(=O)OC(C)(C)C)C2)cc1OC (stereo not shown) | BCHE | enzyme activity, inhibitor, Ellman | IC50 | 13.5 µM |
